The entries come from a sample that favours hits as a whole.
H69AR inhibit – proliferation blockers of H69AR lung cancer cells, primary screen, cell-based, human, 86K library. H69AR lung tumor viability, ATP luminescence, 72 h; active compounds read low. 6% of 85,000 active. viability, % at 10 µM;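 active = viability at or below 40%; inactive = viability above 40%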;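 note: multidrug resistant small cell line overexpressing MRP-1 efflux transporter; 100% = mean luminescence of untreated control wells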
HCT116 bCat-KO – primary screen for growth suppressors in beta-catenin knockout HCT116 cells (colon tumor, human); HCT116 beta-catenin knockout viability, CellTiter-Glo, 60 h; active compounds read low; viability, % at 10 µM; 1.5% of 140,000 active; AID 818, 2007;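 active = viability at or under a set limit, the compound median less 4 SD, cut at about 6% in these data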;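 note: 0% = Hyamine 1622 control at 20 µM and 100% = untreated cell control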
HUVEC inhibit – inhibitors of HUVEC proliferation, primary screen, cell-based, 384-well | CellTiter-Glo luminescence, 72 h; active compounds read low | viability, % at 10 µM (by protocol) | 1.1% of 86,000 active;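 active = viability at or below 30%; inactive = viability above 30%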;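 note: 100% = median luminescence of DMSO-only cell control wells on each plate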
Fibroblast inh – antiproliferative effect on LL 47 fibroblasts – human, LL 47 cells, CellTiter-Glo luminescence, primary screen; LL 47 human lung fibroblast viability, ATP luminescence; active compounds read low; viability, % at 10 µM; 1.1% of 85,000 active;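 active = viability at or below 50% in the single dose screen; inactive = viability above 50%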;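 note: compound exposure lasted 72 h before the ATP readout; 100% = median luminescence of untreated cell-only wells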
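Material: human LL 47 lung fibroblast cells; quantity: 1,150 cells/well; medium: IMEM plus 15% FBS; doses: 0.1% DMSO in all compound wells; timing: overnight attachment after seeding, then 72 h compound exposure at 37 °C; detection: CellTiter-Glo luminescence; measure: % viability of median cell-only signal; controls: cell-only wells, no compound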
PTEN del growth – growth suppression of PTEN-null HCT116, primary screen, cell-based, CellTiter-Glo. HCT116 PTEN-null viability, 60 h; active compounds read low. viability, % at 10 µM. 1.2% of 140,000 active;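 active = viability at or below a set limit, 4 SD under the median of all tested compounds, cut at about 3.7% in these data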;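 note: PTEN knockout HCT116 line with beta catenin targeted HCT116 as companion control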
* = called active by the depositor; . = no result given.

SMILES	H69AR inhibit	HCT116 bCat-KO	HUVEC inhibit	Fibroblast inh	PTEN del growth
O=C(NNc1nc2ccc(Cl)cc2s1)c1cc(-c2cccs2)nc2ccccc12	.	4.2*	.	.	3.7*
CCOc1cc(-c2c(C#N)c(N)nc3c2CCCC3C)ccc1O (centres undefined)	31*	84	76	96	101
CCOC(=O)N1CCN(CCC(=O)Nc2cc(OC)cc(OC)c2)CC1	85	104	91	95	95
NC(=O)c1cccc2c1C(=O)N(C1CCCCC1)C2	96	90	91	89	82
CC1(C)Cc2c(C#N)c(N3CCN(C(=O)c4ccccc4)CC3)nc(Cc3ccccc3)c2CO1	29*	84	83	97	70
COc1cc(S(=O)(=O)N2CCN=C2c2ccccc2)ccc1F	23*	36	65	92	27
Cc1cccc(Nc2nc(NCc3ccco3)nc(N3CCOCC3)n2)c1	53	12	7.9*	84	13
O=C(O)CCC(=O)OC1CC2CCC1C2 (centres undefined)	.	119	98	94	105
Cc1ccc(S(=O)(=O)c2c(C)nn(C(C)(C)C)c2OC(=O)c2cccs2)cc1	110	78	12*	101	74
C=CCN1C(=Nc2cccnc2)SCC1(O)c1ccc(C)cc1 (centres undefined)	34*	20	1.8*	86	27
O=C(c1cnccn1)N1CCN(S(=O)(=O)c2ccc3ccccc3c2)CC1	93	94	96	106	96
COC(=O)c1sc(NC(=O)c2cnccn2)c(C(=O)OC)c1C	40*	.	77	88	.
Cn1c(N2CCN(c3ccccn3)CC2)nc2c1c(=O)n(Cc1ccccc1Cl)c(=O)n2C	23*	.	84	92	.
Cc1cc(C)n(-c2nc3c(c(=O)n(Cc4ccc(Cl)c(Cl)c4)c(=O)n3C)n2C)n1	38*	.	69	91	.
COc1cc(N=c2ssnc2Cl)cc(OC)c1	0.0*	85	90	70	96
Cc1ccccc1S(=O)(=O)Cc1ccc(C(=O)N2CCN(c3ccc(F)cc3)CC2)o1	34*	60	92	93	64
COc1ccc(C(=O)Nc2ccccc2C(N)=O)cc1	87	85	99	104	92
Cc1ccc(NC(=O)c2cc(-n3cnnc3)ccc2Cl)cc1	97	87	95	100	85
Cc1ccc(N(CC(O)CON=C2c3ccccc3-c3ccccc32)S(C)(=O)=O)cc1 (centres undefined)	15*	19	66	98	15
Cc1ccc(C2CC(c3ccc(Cl)cc3)=NNC2=O)cc1 (centres undefined)	100	97	123	104	90
O=C(c1ccc(Cl)c(S(=O)(=O)NCc2ccccc2)c1)N1CCN(c2ccccn2)CC1	21*	48	74	94	.
C=CCOc1c(Cl)cc(C2NC(=O)NC(C)=C2C(=O)OC)cc1Cl (centres undefined)	32*	54	77	81	64
O=c1cc(CO)oc(C(Nc2ccccn2)c2cccc(F)c2)c1O (centres undefined)	91	102	102	97	113
CC[n+]1c(/C=C/c2ccc(N(C)C)cc2)ccc2ccccc21	.	3.4*	.	.	2.1*
Cc1nc2ccc(Cl)cc2nc(C)/c1=N\O	5.6*	98	87	91	100
SMILES	H69AR inhibit	HCT116 bCat-KO	HUVEC inhibit	Fibroblast inh	PTEN del growth
Cc1cc(C)c(C)c(S(=O)(=O)N2CCN(Cc3nc4ccccc4[nH]3)CC2)c1C	42	68	88	98	74
O=C(CSc1nnnn1-c1ccc2c(c1)OCO2)NCc1cccs1	66	65	98	103	75
CC1(C)CC(=O)c2c(nn(-c3ccccc3)c2N)C1	93	97	103	111	113
Cc1[nH]c2ccccc2c1Cc1n[nH]c(=S)o1	91	94	107	95	95
COCCNC(=S)N1CCc2cc(OC)c(OC)cc2C1COc1cc(C)cc(C)c1 (centres undefined)	.	81	.	.	70
COc1ccc(CCNC(=O)C(C(=O)c2ccccc2)n2ccccc2=O)cc1OC (centres undefined)	.	97	.	.	94
C[n+]1ccn(CC(=O)c2ccc(Cl)cc2)c1	.	97	.	.	92
O=C1NCCN1CCNS(=O)(=O)c1ccc2ccccc2c1	95	100	101	98	108
CNc1cccc2c1C(=O)c1ccccc1C2=O	.	83	.	.	73
COc1ccc(Cl)cc1NC(=O)c1ccco1	83	89	80	94	95
O=[N+]([O-])c1cc2c(c(CSc3nnc(Nc4ccccc4)s3)c1)OCOC2	.	85	.	.	91
O=C(c1cncc(Br)c1)N1CCCc2ccccc21	105	94	100	99	93

Bioassay records deposited in PubChem BioAssay by SRMLSC.
